Measured values: ChEMBL document CHEMBL1132195, “cycloSal-Pronucleotides of 2',3'-dideoxyadenosine and 2', 3'-dideoxy-2',3'-didehydroadenosine: synthesis and antiviral evaluation of a highly efficient nucleotide delivery system” (J Med Chem, 1999)

Assays:
[1] = test system: CCRF-CEM; assay: In vitro cytotoxic concentration in CEM cells.; assay type: functional, Homo sapiens
[2] = test system: Human immunodeficiency virus 2; assay: In vitro inhibition of HIV-2 replication in human T-lymphocytic cells (CEM).; assay type: functional, organism-based
Summary of the method: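 CEM cells at 4×10^5 cells/mL infected with HIV-1 or HIV-2 (strain ROD, stocks grown in MT-4 cells) at ~100 CCID50 per mL. Infected cells mixed 1:1 with compound dilutions. Giant cell formation recorded microscopically after 4-5 days; EC50 is the 50% effective concentration.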

[3] = Selectivity by CC50 of CEM cells/EC50 of CEM cells against HIV-1; assay type: functional, CCRF-CEM
[4] = test system: C3H/3T3; assay: Minimal cytotoxic concentration in C3H/3T3 cells.; assay type: functional; settings: Mus musculus
Summary of the method: (§1)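 C3H/3T3 mouse embryo fibroblasts seeded at 20 000 cells/mL, incubated 24 h, infected with 80 focus-forming units of MSV for 120 min, then given fresh medium with compound dilutions. Transformation scored microscopically after 6 days; EC50 is the concentration giving 50% inhibition of transformation. MCC is the lowest concentration causing microscopically visible morphological alteration of the fibroblast cultures.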

[5] = Partition coefficient (logP); assay type: physicochemical; settings: octanol/water
Summary of the method: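 Compound dissolved in 1-octanol, shaken with an equal volume of water for 10 min and phases separated by centrifugation. Each phase analysed by RP-HPLC with UV detection at 260 nm. P calculated from the peak areas of the aqueous and organic phases.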

[6] = test system: C3H/3T3; assay: (§2) Effect of compound against Moloney murine sarcoma virus (MSV)-induced transformation of C3H/3T3 embryo murine fibroblasts; assay type: functional, cell-based, Mus musculus; summary of the method: as §1
[7] = test system: Human immunodeficiency virus 1; assay: In vitro inhibition of HIV-1 replication in human T-lymphocytic cells (CEM).; assay type: functional, organism-based
Summary of the method: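 CEM cells at 4×10^5 cells/mL infected with HIV-1 or HIV-2 (strain ROD, stocks grown in MT-4 cells) at ~100 CCID50 per mL. Infected cells mixed 1:1 with compound dilutions.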

[8] = test system: C3H/3T3; assay: Minimal cytotoxic concentration required to cause morphological alteration of C3H/3T3 fibroblast culture cells; assay type: functional; settings: Mus musculus; summary of the method: as §1
[9] = Hydrolysis half life in glycine/HCl buffer at the specified pH of 1.5; assay type: ADME; settings: pH 1.5
Summary of the method: (§3)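 Compound diluted from DMSO stock to 0.71 mM final in 24.8 mM buffer at 37 °C, with AZT as internal standard. Buffers: phosphate (Sörensen) pH 7.3; glycine/HCl pH 3.0 or 1.5. Aliquots stopped by freezing and analysed by RP-HPLC at 260 nm. Rate constant taken from the log degradation slope, half-life calculated from it; mean of duplicates.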

[10] = Hydrolysis half life in phosphate buffer at the specified pH of 7.3; assay type: ADME; settings: pH 7.3; summary of the method: as §3
[11] = Selectivity index by CC50 of CEM cells/EC50 of CEM cells against HIV-1; assay type: functional, CCRF-CEM
[12] = Hydrolysis half life in glycine/HCl buffer at the specified pH of 3.0; assay type: ADME; settings: pH 3; summary of the method: as §3
[13] = test system: C3H/3T3; assay: as §2; assay type: functional, cell-based; settings: Mus musculus; summary of the method: as §1

Row | SMILES | CC50 ([1]; Homo sapiens, CCRF-CEM) | EC50 ([2]; Human immunodeficiency virus 2) | SI [3] | MCC [4] | logP ([5]; read-out: logP) | EC50 ([6]; Mus musculus, C3H/3T3) | EC50 ([7]; Human immunodeficiency virus 1) | MCC [8] | half-life [9] | half-life [10] | SI [11] | half-life [12] | EC50 [13] | logP [5] | CC50 [1] | EC50 [2] | EC50 ([6]; c3h/3t3) | EC50 [7]
1 | Nc1ncnc2c1ncn2[C@H]1CC[C@@H](CO)O1 | > 250000 nM | 4500 nM | >57 | > 50 µM | -0.28 | 40000 nM | 4300 nM | – | – | – | – | – | – | – | – | – | – | –
2 | Cc1cccc2c1OP(=O)(OCC1CCC(n3cnc4c(O)ncnc43)O1)OC2 (centres undefined) | 58000 nM | 700 nM | – | – | 0.14 | > 50000 nM | 1100 nM | > 50 µM | 12 min | 44.5 h | 53 | 180 min | – | – | – | – | – | –
3 | Nc1ncnc2c1ncn2[C@H]1C=C[C@@H](COP2(=O)OCc3ccccc3O2)O1 (some centres undefined) | 86000 nM | 350 nM | – | – | 0.36 | 300 nM | 65 nM | > 50 µM | 0.6 min | 10.3 h | 1329 | 8.4 min | – | – | – | – | – | –
4 | COc1ccc2c(c1)COP(=O)(OCC1CCC(n3cnc4c(N)ncnc43)O1)O2 (centres undefined) | 87000 nM | 160 nM | – | – | 0.64 | – | 47 nM | > 50 µM | 48 min | 23.4 h | 1851 | 732 min | 3900 nM | – | – | – | – | –
5 | Nc1ncnc2c1ncn2[C@H]1C=C[C@@H](CO)O1 | 96000 nM | 50000 nM | – | – | -0.49 | 35000 nM | 30000 nM | > 50 µM | < 0.6 min | – | 3 | 0.6 min | – | – | – | – | – | –
6 | OCC1CCC(n2cnc3ncnc(O)c32)O1 (centres undefined) | 156000 nM | 4000 nM | – | – | -1.25 | > 50000 nM | 3500 nM | > 50 µM | 1.8 min | – | 44 | 12 min | – | – | – | – | – | –
7 | Cc1cccc2c1OP(=O)(OCC1CCC(n3cnc4c(N)ncnc43)O1)OC2 (centres undefined) | 28000 nM | 30 nM | – | – | 0.88 | – | 47 nM | > 50 µM | 31.8 min | 44.3 h | 585 | 834 min | 1180 nM | – | – | – | – | –
8 | Cc1cccc2c1OP(=O)(OC[C@@H]1C=C[C@H](n3cnc4c(N)ncnc43)O1)OC2 (some centres undefined) | 49000 nM | 190 nM | – | – | 0.63 | 1240 nM | 65 nM | > 50 µM | 0.588 min | 32.3 h | 746 | 9 min | – | – | – | – | – | –
9 | Cc1cc(C)c2c(c1)COP(=O)(OC[C@@H]1C=C[C@H](n3cnc4c(N)ncnc43)O1)O2 (some centres undefined) | 25000 nM | 55 nM | – | – | 0.95 | 1140 nM | 50 nM | > 50 µM | 0.6 min | 44.7 h | 494 | 8.4 min | – | – | – | – | – | –
10 | Nc1ncnc2c1ncn2C1CCC(COP2(=O)OCc3ccccc3O2)O1 (centres undefined) | 93000 nM | 130 nM | – | – | – | – | 30 nM | > 50 µM | 36 min | 17 h | 3096 | 774 min | 2860 nM | 0.59 | – | – | – | –
11 | OC[C@@H]1C=C[C@H](n2cnc3ncnc(O)c32)O1 | 87000 nM | > 50000 nM | – | – | -0.89 | > 50000 nM | 4300 nM | > 50 µM | < 0.6 min | – | 20 | < 0.6 min | – | – | – | – | – | –
12 | Cc1cc(C)c2c(c1)COP(=O)(OCC1CCC(n3cnc4c(N)ncnc43)O1)O2 (centres undefined) | 10000 nM | 25 nM | – | – | 1.35 | 1140 nM | 25 nM | > 50 µM | 43.8 min | 58.2 h | 383 | 618 min | – | – | – | – | – | –
13 | COc1ccc2c(c1)COP(=O)(OC[C@@H]1C=C[C@H](n3cnc4c(N)ncnc43)O1)O2 (stereo in doubt; 10b (f)) | – | – | – | – | – | – | – | – | – | – | 932 | – | – | 0.48 | 40000 nM | 50 nM | 2830 nM | 43 nM
14 | COc1ccc2c(c1)COP(=O)(OC[C@@H]1C=C[C@H](n3cnc4c(N)ncnc43)O1)O2 (stereo in doubt; 10b (s)) | 62000 nM | – | – | – | 0.41 | – | – | > 50 µM | – | – | 125 | – | – | – | – | 330 nM | 12800 nM | 500 nM
15 | COc1ccc2c(c1)COP(=O)(OC[C@@H]1C=C[C@H](n3cnc4c(N)ncnc43)O1)O2 (stereo in doubt; 10b) | – | – | – | – | – | – | – | – | 0.66 min | 14.5 h | 962 | 8.4 min | – | – | 77000 nM | 65 nM | 1210 nM | 80 nM
16 | Cc1cn([C@H]2C=C[C@@H](CO)O2)c(=O)[nH]c1=O [STAVUDINE] | 56000 nM | 260 nM | 311 | – | – | 15000 nM | 180 nM | – | – | – | – | – | – | – | – | – | – | –
17 | Cc1cn([C@H]2C[C@H](N=[N+]=[N-])[C@@H](CO)O2)c(=O)[nH]c1=O [ZIDOVUDINE] | > 100000 nM | 6 nM | – | – | 0.025 | > 100000 nM | – | – | – | – | – | – | – | – | – | – | – | –
